Measured values taken from ChEMBL document CHEMBL4732074, “Design and synthesis of novel fluorescently labeled analogs of vemurafenib targeting MKK4” (Eur J Med Chem, 2021).

What follows are molecules tested against T1, Dual specificity mitogen-activated protein kinase kinase 4 (Homo sapiens) (UniProt P45985) (assay: Inhibition of wild-type human partial length MKK4 (S84 to D399 residues) expressed in mammalian expression system assessed as residual activity at 100 nM by KINOMEscan method relative to control).
T1 sequence (whole entry): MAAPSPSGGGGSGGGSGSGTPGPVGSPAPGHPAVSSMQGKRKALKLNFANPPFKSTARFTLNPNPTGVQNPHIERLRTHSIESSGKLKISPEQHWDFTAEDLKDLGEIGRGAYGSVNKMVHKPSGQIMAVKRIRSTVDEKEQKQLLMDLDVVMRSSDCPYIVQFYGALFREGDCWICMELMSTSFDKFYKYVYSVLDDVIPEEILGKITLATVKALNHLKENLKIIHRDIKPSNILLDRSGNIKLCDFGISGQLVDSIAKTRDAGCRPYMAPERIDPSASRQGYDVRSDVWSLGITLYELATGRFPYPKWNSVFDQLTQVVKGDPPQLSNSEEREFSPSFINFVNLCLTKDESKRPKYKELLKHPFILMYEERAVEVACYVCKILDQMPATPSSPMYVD
Outline: (§1)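 DiscoverX KINOMEscan binding assay: the compound at 100 nM competes with an immobilised ligand for kinase binding. Read-out is POC (percentage of control), where lower values mean stronger binding.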
Molecule `CCCS(=O)(=O)Nc1ccc(F)c(C(=O)c2c[nH]c3ncccc23)c1F` has an Activity of 14%.
Molecule `CCCS(=O)(=O)Nc1ccc(F)c(C(=O)c2ccc3[nH]c4ncc(-c5ccc(C(=O)NCCCNC(=O)c6ccc(-c7c8ccc(=[N+](C)C)cc-8oc8cc(N(C)C)ccc78)c(C(=O)[O-])c6)cc5)cc4c3c2)c1F` has an Activity of 13%.
For `CCCS(=O)(=O)Nc1ccc(F)c(C(=O)c2c[nH]c3ncc(-c4ccc(NC(=O)CNC(=O)OC(C)(C)C)cc4)cc23)c1F`, the Activity was 9.2%.
With `CCCS(=O)(=O)Nc1ccc(F)c(C(=O)c2c[nH]c3ncc(-c4ccc(NC(=O)CCCCNC(=O)c5ccc(-c6c7ccc(=[N+](C)C)cc-7oc7cc(N(C)C)ccc67)c(C(=O)[O-])c5)nc4)cc23)c1F` the Activity was 57%.
Work on `CCCS(=O)(=O)Nc1ccc(F)c(C(=O)c2ccc3[nH]c4ncc(-c5ccc(C(=O)NCCCCCCNC(=O)c6ccc(-c7c8ccc(=[N+](C)C)cc-8oc8cc(N(C)C)ccc78)c(C(=O)[O-])c6)nc5)cc4c3c2)c1F` yielded an Activity of 4.8%.
`CCCS(=O)(=O)Nc1ccc(F)c(C(=O)c2ccc3[nH]c4ncc(-c5ccc(C(=O)NCCCCNC(=O)c6ccc(-c7c8ccc(=[N+](C)C)cc-8oc8cc(N(C)C)ccc78)c(C(=O)[O-])c6)cc5)cc4c3c2)c1F` gave an Activity of 4.3%.
For `CCCS(=O)(=O)Nc1ccc(F)c(C(=O)c2c[nH]c3ncc(-c4ccc(NC(=O)CNC(=O)c5ccc(-c6c7ccc(=[N+](C)C)cc-7oc7cc(N(C)C)ccc67)c(C(=O)[O-])c5)nc4)cc23)c1F`, the Activity was 8.4%.
With `CCCS(=O)(=O)Nc1ccc(F)c(C(=O)c2ccc3[nH]c4ncc(-c5ccc(NC(=O)CNC(=O)c6ccc(-c7c8ccc(=[N+](C)C)cc-8oc8cc(N(C)C)ccc78)c(C(=O)[O-])c6)cc5)cc4c3c2)c1F` the Activity was 13%.
`CCCS(=O)(=O)Nc1ccc(F)c(C(=O)c2ccc3[nH]c4ncc(-c5ccc(C(=O)NCCCCCNC(=O)c6ccc(-c7c8ccc(=[N+](C)C)cc-8oc8cc(N(C)C)ccc78)c(C(=O)[O-])c6)cc5)cc4c3c2)c1F` was tested, and the Activity was 32%.
With `CCCS(=O)(=O)Nc1ccc(F)c(C(=O)c2c[nH]c3ncc(-c4ccc(NC(=O)CNC(=O)c5ccc(-c6c7ccc(=[N+](C)C)cc-7oc7cc(N(C)C)ccc67)c(C(=O)[O-])c5)cc4)cc23)c1F` the Activity was 11%.
With `CN(C)c1ccc2c(-c3ccc(C(=O)NCC(=O)Nc4ccc(-c5cnc6[nH]cc(C(=O)c7c(F)ccc(NS(=O)(=O)Cc8ccccc8)c7F)c6c5)cn4)cc3C(=O)[O-])c3ccc(=[N+](C)C)cc-3oc2c1` the Activity was 6.6%.
`CCCS(=O)(=O)Nc1ccc(F)c(C(=O)c2ccc3[nH]c4ncc(-c5ccc(C(=O)NCCCCNC(=O)c6ccc(-c7c8ccc(=[N+](C)C)cc-8oc8cc(N(C)C)ccc78)c(C(=O)[O-])c6)nc5)cc4c3c2)c1F` gave an Activity of 1.3%.
`CCCS(=O)(=O)Nc1ccc(F)c(C(=O)c2ccc3[nH]c4ncc(-c5ccc(C(=O)NCCCCCCNC(=O)c6ccc(-c7c8ccc(=[N+](C)C)cc-8oc8cc(N(C)C)ccc78)c(C(=O)[O-])c6)cc5)cc4c3c2)c1F` showed an Activity of 6.6%.
For `CCCS(=O)(=O)Nc1ccc(F)c(C(=O)c2ccc3[nH]c4ncc(-c5ccc(C(=O)NCCNC(=O)c6ccc(-c7c8ccc(=[N+](C)C)cc-8oc8cc(N(C)C)ccc78)c(C(=O)[O-])c6)cc5)cc4c3c2)c1F`, the Activity was 19%.
Molecule `CCCS(=O)(=O)Nc1ccc(F)c(C(=O)c2ccc3[nH]c4ncc(-c5cnc(C(=O)NCCCCNC(=O)c6ccc(-c7c8ccc(=[N+](C)C)cc-8oc8cc(N(C)C)ccc78)c(C(=O)[O-])c6)nc5)cc4c3c2)c1F` has an Activity of 9.3%.
With `CN(C)c1ccc2c(-c3ccc(C(=O)NCCCCC(=O)Nc4ccc(-c5cnc6[nH]cc(C(=O)c7c(F)ccc(NS(=O)(=O)Cc8ccccc8)c7F)c6c5)cn4)cc3C(=O)[O-])c3ccc(=[N+](C)C)cc-3oc2c1` the Activity was 13%.
Work on `CCCS(=O)(=O)Nc1ccc(F)c(C(=O)c2ccc3[nH]c4ncc(-c5ccc(C(=O)NCCCNC(=O)c6ccc(-c7c8ccc(=[N+](C)C)cc-8oc8cc(N(C)C)ccc78)c(C(=O)[O-])c6)nc5)cc4c3c2)c1F` yielded an Activity of 4.5%.

The molecules below were run against T1, Dual specificity mitogen-activated protein kinase kinase 4 (Homo sapiens) (assay: Inhibition of wild-type human partial length MKK4 (S84 to D399 residues) expressed in mammalian expression system assessed as residual activity at 30 nM by KINOMEscan method relative to control).
Outline: (§2)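 KINOMEscan competition binding against an immobilised ligand, run at the lower compound concentrations named in each line. Binding is reported as percentage of control (POC), with low POC indicating high affinity.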
`CCCS(=O)(=O)Nc1ccc(F)c(C(=O)c2ccc3[nH]c4ncc(-c5ccc(C(=O)NCCCCNC(=O)c6ccc(-c7c8ccc(=[N+](C)C)cc-8oc8cc(N(C)C)ccc78)c(C(=O)[O-])c6)nc5)cc4c3c2)c1F` gave an Activity of 4.1%.

Each molecule was assayed against T1, Dual specificity mitogen-activated protein kinase kinase 4 (Homo sapiens) (assay: Inhibition of wild-type human partial length MKK4 (S84 to D399 residues) expressed in mammalian expression system assessed as residual activity at 10 nM by KINOMEscan method relative to control).
Outline: as §2
For `CCCS(=O)(=O)Nc1ccc(F)c(C(=O)c2ccc3[nH]c4ncc(-c5ccc(C(=O)NCCCCNC(=O)c6ccc(-c7c8ccc(=[N+](C)C)cc-8oc8cc(N(C)C)ccc78)c(C(=O)[O-])c6)nc5)cc4c3c2)c1F`, the Activity was 18%.

These molecules were tested against Serine/threonine-protein kinase B-raf (Homo sapiens) (UniProt P15056) (assay: Inhibition of BRAF (unknown origin) assessed as assessed as residual activity relative to control).
Chain of Serine/threonine-protein kinase B-raf (Homo sapiens) (P15056 whole entry): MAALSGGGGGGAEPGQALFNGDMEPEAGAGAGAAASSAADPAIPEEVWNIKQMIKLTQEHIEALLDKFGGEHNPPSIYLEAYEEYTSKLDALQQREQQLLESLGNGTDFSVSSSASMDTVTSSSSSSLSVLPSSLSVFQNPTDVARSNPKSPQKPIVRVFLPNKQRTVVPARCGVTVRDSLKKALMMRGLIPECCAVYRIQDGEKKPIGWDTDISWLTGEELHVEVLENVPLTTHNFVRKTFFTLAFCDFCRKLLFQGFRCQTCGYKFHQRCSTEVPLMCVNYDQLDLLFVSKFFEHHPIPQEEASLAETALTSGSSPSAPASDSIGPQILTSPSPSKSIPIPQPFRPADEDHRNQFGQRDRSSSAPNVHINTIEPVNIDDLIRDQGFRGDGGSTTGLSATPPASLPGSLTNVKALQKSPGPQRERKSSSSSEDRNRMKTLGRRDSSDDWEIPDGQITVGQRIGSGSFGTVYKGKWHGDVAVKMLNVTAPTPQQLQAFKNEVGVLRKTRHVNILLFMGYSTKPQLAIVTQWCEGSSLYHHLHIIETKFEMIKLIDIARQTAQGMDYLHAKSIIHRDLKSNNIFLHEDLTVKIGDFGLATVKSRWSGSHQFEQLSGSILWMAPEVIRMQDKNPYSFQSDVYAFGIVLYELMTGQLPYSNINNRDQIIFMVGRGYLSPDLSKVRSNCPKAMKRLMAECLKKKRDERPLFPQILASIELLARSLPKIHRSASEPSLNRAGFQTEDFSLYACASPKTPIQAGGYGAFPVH
Outline: as §1
Molecule `CCCS(=O)(=O)Nc1ccc(F)c(C(=O)c2ccc3[nH]c4ncc(-c5ccc(C(=O)NCCCCNC(=O)c6ccc(-c7c8ccc(=[N+](C)C)cc-8oc8cc(N(C)C)ccc78)c(C(=O)[O-])c6)nc5)cc4c3c2)c1F` has an Activity of 92%.
